# Screening data (PubChem BioAssay)
# The list is not random: actives were taken first. Their share in the collection is about 2.3%.
# HIV Env fusion – inhibitors of HIV Env-mediated cell fusion; 360,000 tested, 1.1% active; HeLa-JRFL Env/CEM21 cell fusion, luciferase; inhibition, % at 12.3 µM;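 active means mean replicate inhibition score of at least 50 and every replicate individually at or above 50; inconclusive means only one of the two criteria met; inactive means mean below 50 and not all replicates reaching 50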;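 further: 0% = plate neutral controls and 100% = maraviroc near 300 nM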
# Rtt109 HAT inh – blocks Candida albicans Rtt109/Vps75 acetyltransferase activity. Q5AAJ8. purified Rtt109/Vps75, ThioGlo CoA-SH fluorescence, 4 h. inhibition, % at 34.9 µM. 330,000 tested, 0.16% active. AID 540336;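 active means inhibition of at least 50% in every replicate; inconclusive means best replicate reaches 50% inhibition but some replicates fall short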
# Target sequence (Q5AAJ8 whole entry, looked up): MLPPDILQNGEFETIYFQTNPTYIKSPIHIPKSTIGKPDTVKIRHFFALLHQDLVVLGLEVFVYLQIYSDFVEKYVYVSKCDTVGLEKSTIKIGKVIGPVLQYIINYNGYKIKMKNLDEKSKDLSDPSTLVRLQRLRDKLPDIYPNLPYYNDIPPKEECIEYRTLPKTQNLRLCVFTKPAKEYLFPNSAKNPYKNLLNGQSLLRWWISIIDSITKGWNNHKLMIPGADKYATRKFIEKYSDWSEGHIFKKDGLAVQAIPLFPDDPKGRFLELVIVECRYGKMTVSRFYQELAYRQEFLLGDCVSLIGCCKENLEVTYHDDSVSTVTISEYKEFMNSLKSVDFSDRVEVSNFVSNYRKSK
# PfHsp90 set2 – reduces growth (ATP signal) of yeast expressing P. falciparum Hsp90 | S. cerevisiae expressing PfHsp90, BacTiter-Glo ATP, 48 h; yeast lacking PDR1 and PDR3 efflux regulators | inhibition, % at 9.4 µM | 310,000 tested, 0.32% active | AID 504621;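 active means every replicate shows inhibition above about 80%, whatever the replicate mean, limit read from the data; inconclusive means mean inhibition reaches the set limit but some replicate falls short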;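 further: 0% = DMSO neutral controls and 100% = 20 µM radicicol positive controls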
# PAX8 reporter – lowers PAX8-driven luciferase in RMG-I cells; RMG-I TPO-luciferase reporter, SteadyGlo, 24 h; inhibition, % at 12.6 µM; 360,000 tested, 1.2% active; AID 652154;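 active means mean replicate inhibition at least 60% with every replicate also reaching 60%; inconclusive means only one of the two criteria is met; inactive means mean below 60% and not all replicates reaching 60%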;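 further: luciferase light reporting Pax8 driven TPO promoter activity; plate controls were median of neutral control wells for no effect and mitoxantrone controls for full effect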
# Arrestin-AP2 inh – inhibitors of human beta-arrestin and AP2 interaction. FITC-arrestin peptide / GST-AP2 beads, flow cytometry; AP2 beta2 appendage carries R879A mutation. AID 504490. 340,000 tested, 0.31% active. inhibition, % at 10 µM;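 active means inhibition above a set limit, near 3 SD of compounds lacking own fluorescence, cut at about 54% in these data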;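 further: plate controls were DMSO wells for no effect and 5 µM unlabelled arrestin peptide for full effect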
#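 Assay system: GST-AP2 R879A bound to glutathione beads, E. coli-expressed; Medium: PBS with 0.05% Tween 20 and 0.1% BSA; Also added: fluorescein-tagged arrestin peptide at 50 nM final; Timing: 12 min plus 1 h, RT; Measured by: flow cytometry, FL1 (488/535 nm); Evaluation: percent drop in bead-associated FITC signal.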
# N-glyco inh – N-linked glycosylation inhibition | D54 ERlucT glycosylation luciferase reporter, 24 h; percent of 100 nM tunicamycin response | reporter increase, % at 12.5 µM | 360,000 tested, 0.23% active | AID 588692;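 active means mean luciferase reporter signal, scaled so untreated is 0 and the glycosylation-blocking control 100, at or above a set limit in every replicate; inconclusive means mean reaches the limit but not every replicate does; inactive means mean below the limit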;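 further: luciferase carries N-glycosylation sites so blocking glycosylation raises the light; 0% = median of neutral control wells and 100% = median of 100 nM tunicamycin wells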
# * marks the source's active call; other numbers are inactive results; ? = inconclusive; nt = not tested or not shown; [ ] = dose if it differs, or a comment.
SMILES,HIV Env fusion,Rtt109 HAT inh,PfHsp90 set2,PAX8 reporter,Arrestin-AP2 inh,N-glyco inh
CCCNC(=O)C[C@H]1CC[C@H]2[C@@H](COc3ccc(NC(=O)c4ccno4)cc3C(=O)N2C)O1,8.6[16.7 µM],nt,nt,-2.8,nt,nt
CC(=O)N1[C@@H](CO)[C@@H](c2ccccc2)C12CN(C(=O)Cc1ccccc1)C2,nt,nt,nt,-8.7,nt,nt
COC(=O)C(CC#Cc1ccc2c(c1)[C@]1(C(=O)N2)[C@H](C(=O)NC[C@H](O)c2ccccc2)[C@H]2C(=O)O[C@H](c3ccccc3)[C@H](c3ccccc3)N2[C@@H]1c1ccccc1OCCO)C(=O)OC,-17.8[16.7 µM],nt,nt,100.6*,nt,nt
COc1ccc(NC(=O)Nc2ccc3c(c2)C(=O)N([C@@H](C)CO)C[C@H](C)[C@@H](CN(C)S(=O)(=O)c2cccs2)OCCCC[C@@H](C)O3)cc1,3.3[16.7 µM],nt,nt,nt,nt,nt
Cc1ccc(N(Cc2cc(=O)[nH]c3ccccc23)C(=O)CCl)c(C)c1,55.4*,-26.2,-35.9,68.8*,14.2,-10.7
O=C(C[C@@H]1C=C[C@@H](NC(=O)c2ccccc2)[C@H](CO)O1)NCc1ccc(Oc2ccccc2)cc1,57.4*[16.7 µM],nt,nt,18.0,nt,nt
O=C1C=C(NCc2ccccc2)c2ccccc2C1=O,36.5,-5.3,-2.1,76.7*,6.5,-16.2
COc1ccc(S(=O)(=O)Nc2cccc3c2O[C@@H](CN(C)Cc2ccc(Cl)c(Cl)c2)[C@H](C)CN([C@@H](C)CO)C3=O)cc1,-38.4[16.7 µM],nt,nt,nt,nt,nt
CC1CCC(C(C)C)C(OC(=O)Cn2c(-c3ccccc3)[n+](C)c3ccccc32)C1 (centres undefined),69.0*,34.9,-9.8,81.3*,4.3,19.1
COc1ccc2sc(N(CCCN(C)C)C(=O)c3ccc(S(=O)(=O)N4CCc5ccccc5C4)cc3)nc2c1,102.4*,-1.7,4.6,nt,-13.1,-4.9
C[C@H](CO)N1C[C@H](C)[C@@H](CN(C)C(=O)CCCN(C)C)OCCCC[C@H](C)Oc2ccc(NC(=O)Cc3ccccc3)cc2C1=O,10.1[16.7 µM],nt,nt,-11.4,nt,nt
CC(=O)N(C)C[C@@H]1Oc2ncc(/C=C/c3ccccc3)cc2C(=O)N([C@@H](C)CO)C[C@H]1C,-12.5[16.7 µM],nt,nt,nt,nt,nt
O=C(NCC1CCCO1)C(c1ccncc1)N(Cc1cccs1)C(=O)Cn1nnc(-c2ccc(F)cc2)n1 (centres undefined),-12.9,8.4,-51.3,24.2,-4.5,6.8
COc1ccccc1-c1sc2ccccc2c1-c1ccc(O)cc1,9.6,6.1,114.3*,-5.9,29.2,-1.4
O=C(C[C@@H]1C=C[C@@H](NC(=O)CN2CCOCC2)[C@H](CO)O1)NCCc1ccccc1,-2.6[16.7 µM],nt,nt,-2.4,nt,nt
C[C@@H]1CCCCO[C@@H](CN(C)Cc2ccc(C(F)(F)F)cc2)[C@@H](C)CN([C@H](C)CO)C(=O)c2cc(NS(=O)(=O)c3cccs3)ccc2O1,-23.5[16.7 µM],nt,nt,38.0,nt,nt
O=C(OCc1ccccc1)c1ccc(NCc2cc(O)ccc2O)cc1,-67.0,-1.4,107.7*,59.2,-8.2,4.6
C[C@@H]1CN([C@H](C)CO)C(=O)c2cc(NC(=O)Nc3ccc(C(F)(F)F)cc3)ccc2O[C@@H](C)CCCCO[C@H]1CN(C)Cc1ccc(C(F)(F)F)cc1,63.9*[16.7 µM],nt,nt,19.5,nt,nt
COc1ccc(C(=O)NC(=S)NNC(=O)COc2ccccc2)cc1,3.9,-0.7,6.1,109.3*,4.5,-0.1
C=C1C(=O)[C@]23C[C@H]1CCC2[C@@]1(C)C(C[C@@H]3O)[C@](C)(C(=O)OC)CC[C@@H]1OC(C)=O (some centres undefined),-200.3,nt,nt,108.0*,nt,-20.2
C[C@H]1CN([C@@H](C)CO)C(=O)Cc2cc(NC(=O)Cc3ccccc3)ccc2O[C@H]1CN(C)S(=O)(=O)c1ccccc1,72.6*[16.7 µM],nt,nt,-1.3,nt,nt
O=[N+]([O-])c1cc(Cc2ccccc2)cc(C=Nc2ccc(N3CCOCC3)cc2)c1O,nt,-5.5,106.1*,nt,18.6,7.1
O=c1cc(-c2ccc(O)cc2)oc2ccc3ccccc3c12,nt,0.3,8.2,110.3*,13.1,-17.0
C[C@H]1CN([C@@H](C)CO)C(=O)c2cc(C#CC3CC3)cnc2O[C@@H]1CN(C)S(C)(=O)=O,7.1[16.7 µM],nt,nt,nt,nt,nt
CO[C@@H]1CN(C)C(=O)c2cc(NS(=O)(=O)CC(F)(F)F)ccc2OC[C@@H](C)N(C(=O)c2ccc3c(c2)OCO3)C[C@H]1C,nt,nt,nt,-78.9,nt,nt
SMILES,HIV Env fusion,Rtt109 HAT inh,PfHsp90 set2,PAX8 reporter,Arrestin-AP2 inh,N-glyco inh
O=[N+]([O-])c1cc(CN2CCN(c3cccc(C(F)(F)F)c3)CC2)c2cccnc2c1O,51.8,23.8,99.0*,52.8,1.7,nt
O=C(NC1CCCc2c1cnn2-c1ccc(F)cc1F)c1ccccc1N1CCOCC1 (centres undefined),-147.9,4.7,-29.1,-0.8,-1.9,0.0
Cc1cc(Cl)ccc1OCC(=O)N(Cc1cccs1)C1CCS(=O)(=O)C1 (centres undefined),5.9,14.8,11.0,3.3,6.5,-2.1
CC(CCc1ccccc1)NCc1cccc2ccccc12 (centres undefined),65.8*,3.4,-12.0,18.9,46.4,0.0
COc1ccc(S(=O)(=O)N2CC3(CN(C(=O)CN(C)C)[C@H](CO)c4c3c3ccc(OC)cc3n4C)C2)cc1,nt,nt,nt,57.2,nt,nt
O/N=C/c1ccc2cccc(OCc3ccccc3)c2n1,22.2,-0.4,-3.5,-33.9,15.5,-5.1
O=C(O)/C=C/c1cn(-c2ccccc2)nc1-c1cc2ccccc2o1,-0.8,4.4,90.4*,-26.5,14.7,-0.2
CCCN(C)C[C@@H]1Oc2ncc(-c3ccccc3)cc2C(=O)N([C@@H](C)CO)C[C@@H]1C,1.2[16.7 µM],nt,nt,-2.1,nt,nt
Cn1nnnc1Sc1ncnc2scc(-c3cccc(S(C)(=O)=O)c3)c12,-303.0,-19.4,nt,105.8*,0.0,-16.0
C[C@@H]1CN([C@H](C)CO)C(=O)c2cc(NC(=O)Nc3ccc(F)cc3)ccc2O[C@@H](C)CCCCO[C@@H]1CN(C)Cc1ccc(Cl)c(Cl)c1,7.9[16.7 µM],nt,nt,85.2*,nt,nt
C=C1C(=O)OC2/C=C(/C)CC/C=C(/C)CCC12 (centres undefined),-18.3[16.7 µM],nt,nt,98.3*,nt,nt
O=c1cc(O)c2sc(Nc3ccc(F)c(Cl)c3)nc2[nH]1,68.1*,-2.2,-37.9,73.7*,-2.2,-1.9
CCCOc1ccc(N2C(=O)CC(N3CCC(C(=O)OCC)CC3)C2=O)cc1 (centres undefined),nt,4.9,105.0*,nt,-2.3,2.3
F[B-](F)(F)c1cc2ccccc2s1,21.9,0.8,-2.2,-14.3,1.6,-0.7
CCOc1ccccc1NC(=O)NC1CCCc2ccccc21 (centres undefined),59.1*,24.7,9.5,14.6,22.9,-3.9
